Assay results: ChEMBL document CHEMBL1145471, “Small molecule regulators of autophagy identified by an image-based high-throughput screen” (Proc Natl Acad Sci U S A, 2007)
Active and inactive are the calls of the source. The calls are words filed in the database; no cut-off is given here.

Experiments:
H4 [1] = assay: Increase in light chain 3-GFP+ autophagosome vesicle number per cell in human H4 cells at 6.6 uM after 24 hrs by high throughput fluorescence microscopy relative to control; assay type: functional
In short: (§1)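 H4 cells stably expressing LC3-GFP were grown in DMEM with 10% FBS and 2 mM L-glutamine at 37°C, 5% CO2. They were exposed to each compound for 24 h, with DMSO as negative and rapamycin as positive control. Cells were then fixed in 4% paraformaldehyde and stained with 3 μg/ml DAPI. High-throughput fluorescence imaging scored LC3-GFP spot number, size and intensity, expressed relative to DMSO. Mean ± SD of triplicates; experiments repeated three times.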

H4 [2] = assay: Increase in light chain 3-GFP+ autophagosome vesicle area per cell in human H4 cells at 6.6 uM after 24 hrs by high throughput fluorescence microscopy relative to control; assay type: functional
In short: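 H4 cells stably expressing LC3-GFP, seeded in 96-well plates and exposed to compound for 24 h; screening concentrations were 3–12 μM, with rapamycin 0.22 μM and bafilomycin A1 0.40 μM. Cells fixed in 4% paraformaldehyde and stained with 3 μg/ml DAPI. Number, size and intensity of LC3-GFP spots measured by high-throughput fluorescence microscopy and expressed as percent of DMSO-treated wells. Rapamycin was the positive control. Triplicate wells, mean ± SD; experiments repeated three times.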

H4 [3] = assay: Increase in light chain 3-GFP+ autophagosome vesicle intensity per cell in human H4 cells at 6.6 uM after 24 hrs by high throughput fluorescence microscopy relative to control; assay type: functional; in short: as §1
H4 [4] = assay: Effect on FYVE-RFP+ vesicle intensity per cell in human H4 cells after 2 hrs relative to control; assay type: functional; design: concentration or dose not given beside the values
In short: (§2)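 H4 cells stably expressing FYVE-RFP (H4-FYVE), grown in DMEM with 10% FBS, penicillin/streptomycin and 2 mM L-glutamine at 37°C, 5% CO2, seeded in 96-well plates and exposed to compound. Fixed in 4% paraformaldehyde, nuclei stained with 3 μg/ml DAPI, FYVE-RFP+ vesicles quantified by high-throughput fluorescence microscopy against DMSO control. Triplicate wells, mean ± SD.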

H4 [5] = assay: Effect on FYVE-RFP+ vesicle intensity per cell in human H4 cells after 4 hrs relative to control; assay type: functional; design: concentration or dose not given beside the values; in short: as §2
H4 [6] = assay: Effect on FYVE-RFP+ vesicle intensity per cell in human H4 cells after 8 hrs relative to control; assay type: functional; design: concentration or dose not given beside the values; in short: as §2
H4 [7] = assay: Increase in long-lived protein degradation in human H4 cells after 1 hr relative to control; assay type: functional; design: concentration or dose not given beside the values
H4 [8] = assay: Increase in long-lived protein degradation in human H4 cells after 2 hrs relative to control; assay type: functional; design: concentration or dose not given beside the values
H4 [9] = assay: Increase in long-lived protein degradation in human H4 cells after 4 hrs relative to control; assay type: functional; design: concentration or dose not given beside the values
H4 [10] = assay: Increase in long-lived protein degradation in human H4 cells after 24 hrs relative to control; assay type: functional; design: concentration or dose not given beside the values
H4 [11] = assay: Induction of light chain 3-GFP level in human H4 cells at 6.6 uM after 24 hrs by high throughput fluorescence microscopy relative to control; assay type: functional
In short: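 H4 cells stably expressing LC3-GFP, grown in DMEM with 10% FBS, penicillin/streptomycin and 2 mM L-glutamine at 37°C, 5% CO2. Cells were seeded in 96-well plates and exposed to library compounds at 3–12 μM for 24 h, then fixed in 4% paraformaldehyde and stained with 3 μg/ml DAPI. LC3-GFP spot number, size and intensity were measured by high-throughput fluorescence microscopy and expressed relative to DMSO. Triplicates, mean ± SD.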

H4 [12] = assay: Increase in light chain 3-GFP+ autophagosome vesicle area per cell in human H4 cells at 7.4 uM after 24 hrs by high throughput fluorescence microscopy relative to control; assay type: functional
In short: (§3)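 H4 cells stably expressing LC3-GFP, seeded in 96-well plates and exposed to compound for 24 h; fixed in 4% paraformaldehyde, nuclei stained with 3 μg/ml DAPI. Automated fluorescence microscopy scored number, size and intensity of LC3-GFP spots; values expressed relative to DMSO-treated wells, rapamycin positive control. Triplicate wells, mean ± SD; experiments repeated three times.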

H4 [13] = assay: Increase in light chain 3-GFP+ autophagosome vesicle number per cell in human H4 cells at 7.4 uM after 24 hrs by high throughput fluorescence microscopy relative to control; assay type: functional
In short: (§4)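 H4 cells stably expressing LC3-GFP, kept in DMEM/10% FBS at 37°C, 5% CO2, were seeded in 96-well plates and exposed to compound for 24 h. Cells were then fixed in 4% paraformaldehyde and stained with 3 μg/ml DAPI. Automated fluorescence microscopy scored the number, size and intensity of LC3-GFP spots. Values are percent of DMSO wells, in triplicate, mean ± SD. Rapamycin served as positive control.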

H4 [14] = assay: Increase in light chain 3-GFP+ autophagosome vesicle intensity per cell in human H4 cells at 7.4 uM after 24 hrs by high throughput fluorescence microscopy relative to control; assay type: functional; in short: as §3
H4 [15] = assay: Decrease in FYVE-RFP+ vesicle intensity per cell in human H4 cells after 2 hrs relative to control; assay type: functional; design: concentration or dose not given beside the values; in short: as §2
H4 [16] = assay: Decrease in FYVE-RFP+ vesicle intensity per cell in human H4 cells after 4 hrs relative to control; assay type: functional; design: concentration or dose not given beside the values; in short: as §2
H4 [17] = assay: Decrease in FYVE-RFP+ vesicle intensity per cell in human H4 cells after 8 hrs relative to control; assay type: functional; design: concentration or dose not given beside the values; in short: as §2
H4 [18] = assay: Induction of light chain 3-GFP level in human H4 cells at 7.4 uM after 24 hrs by high throughput fluorescence microscopy relative to control; assay type: functional; in short: as §4
H4 [19] = assay: Increase in ratio of light chain 3 subunit 2 to light chain 3 subunit 1 in human H4 cells at 5.3 uM after 4 hrs by Western blot; assay type: functional, cell-based
In short: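 H4 cells were treated with each compound for 4 h, then lysed. Lysates were immunoblotted with anti-LC3 antibody, with actin as loading control. LC3II and LC3I bands were compared as an LC3II/LC3I ratio.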

H4 [20] = assay: Reduction of poly(Q) level in human H4 cells expressing EGFP-Q79-HA after 24 hrs; assay type: functional, cell-based
In short: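 H4 cells were transiently transfected with an EGFP-Q79-HA expression vector. The medium was replaced 6 h after transfection and compounds were added. Poly(Q) was detected with anti-HA antibody.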

[21] = molecular target: Serine/threonine-protein kinase mTOR (Homo sapiens, UniProt P42345); assay: Effect on mTOR phosphorylation in human H4 cells at 5.3 uM after 4 hrs; assay type: cell-based
In short: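 H4 cells exposed to compound for 4 h. Lysates analysed by Western blot with anti-phospho and anti-total mTOR antibodies, with actin as loading control. Rapamycin served as reference.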

H4 [22] = assay: Increase in light chain 3-GFP+ autophagosome vesicle number per cell in human H4 cells at 5.3 uM after 24 hrs by high throughput fluorescence microscopy relative to control; assay type: functional; in short: as §4
H4 [23] = assay: Increase in light chain 3-GFP+ autophagosome vesicle area per cell in human H4 cells at 5.3 uM after 24 hrs by high throughput fluorescence microscopy relative to control; assay type: functional; in short: as §3
H4 [24] = assay: Increase in light chain 3-GFP+ autophagosome vesicle intensity per cell in human H4 cells at 5.3 uM after 24 hrs by high throughput fluorescence microscopy relative to control; assay type: functional; in short: as §3
H4 [25] = assay: Increase in FYVE-RFP+ vesicle intensity per cell in human H4 cells after 2 hrs relative to control; assay type: functional; design: concentration or dose not given beside the values; in short: as §2
H4 [26] = assay: Increase in FYVE-RFP+ vesicle intensity per cell in human H4 cells after 4 hrs relative to control; assay type: functional; design: concentration or dose not given beside the values; in short: as §2
H4 [27] = assay: Increase in FYVE-RFP+ vesicle intensity per cell in human H4 cells after 8 hrs relative to control; assay type: functional; design: concentration or dose not given beside the values; in short: as §2
H4 [28] = assay: Induction of light chain 3-GFP level in human H4 cells at 5.3 uM after 24 hrs by high throughput fluorescence microscopy relative to control; assay type: functional; in short: as §4

Which Activity (H4 [1]) does the source give for `CCCNCC(O)COc1ccccc1C(=O)CCc1ccccc1` (stereo unspecified) [PROPAFENONE] here?
The Activity was 210.4%.

And the Activity (H4 [2])?
Its Activity is 271.21%.

What about the Activity (H4 [3]) of the same compound?
The Activity was 385.97%.

What about the Activity (H4 [4]) of the same compound?
Its Activity is 114.69%.

What about the Activity (H4 [5]) of the same compound?
Its Activity is 78.75%.

And the Activity (H4 [6])?
Its Activity is 62.87%.

And the Activity (H4 [7])?
The Activity was 114.56%.

And the Activity (H4 [8])?
The Activity was 113.22%.

And the Activity (H4 [9])?
The Activity was 99.78%.

And the Activity (H4 [10])?
The Activity was 102.73%.

What about the Activity (H4 [11]) of the same compound?
The Activity was 99.88%.

For `CC(=O)C1=C(O)[C@@H]2[C@H]3c4c[nH]c5cccc(c45)C[C@H]3C(C)(C)N2C1=O` [CYCLOPIAZONIC ACID], which Activity (H4 [12]) is on record?
The Activity was 178.53%.

And the Activity (H4 [13])?
The Activity was 162.66%.

What about the Activity (H4 [14]) of the same compound?
The Activity was 186.44%.

And the Activity (H4 [15])?
Its Activity is 41.44%.

What about the Activity (H4 [16]) of the same compound?
Its Activity is 30.54%.

And the Activity (H4 [17])?
The Activity was 33.06%.

What about the Activity (H4 [7]) of the same compound?
The Activity was 103.58%.

And the Activity (H4 [8])?
The Activity was 97.66%.

What about the Activity (H4 [9]) of the same compound?
Its Activity is 96.45%.

And the Activity (H4 [10])?
The Activity was 96.32%.

And the Activity (H4 [18])?
Its Activity is 112.62%.

With `O=C1NCN(c2ccccc2)C12CCN(CCCC(c1ccc(F)cc1)c1ccc(F)cc1)CC2` [FLUSPIRILENE] as the compound, how does the Activity (H4 [19]) read?
Its Activity is “Active”.

And the Activity (H4 [20])?
Its Activity is “Dose-dependent effect”.

And the Activity [21]?
The Activity was “inactive”.

And the Activity (H4 [22])?
Its Activity is 309.6%.

What about the Activity (H4 [23]) of the same compound?
Its Activity is 532.51%.

What about the Activity (H4 [24]) of the same compound?
The Activity was 1593.16%.

What about the Activity (H4 [25]) of the same compound?
The Activity was 224.98%.

What about the Activity (H4 [26]) of the same compound?
The Activity was 142.15%.

What about the Activity (H4 [27]) of the same compound?
Its Activity is 108.53%.

And the Activity (H4 [7])?
The Activity was 93.82%.

What about the Activity (H4 [8]) of the same compound?
Its Activity is 143.17%.

And the Activity (H4 [9])?
The Activity was 144.79%.

What about the Activity (H4 [10]) of the same compound?
The Activity was 145.5%.

What about the Activity (H4 [28]) of the same compound?
Its Activity is 143.3%.
